Measured values gathered from unrelated publications.
Each line is one published result; the experiments were not run side by side. Converted amounts (≈) assume the structure as drawn.

| Structure (SMILES) | tested on | test | test system | setting | endpoint | value |
| --- | --- | --- | --- | --- | --- | --- |
| OC(Cn1cncn1)(Cn1cncn1)c1ccc(F)cc1F | Nakaseomyces glabratus | microbial growth, broth dilution | ATCC2001 |  | MIC | 2 µg/mL |
| N.N.[Cl][Pt][Cl] | HaCaT | cell growth or viability, MTT |  | 48 h | IC50 | 14.2 µM |
| Oc1c(Br)cc(Br)cc1-c1[nH]c(Br)c(Br)c1Br | Bacillus subtilis | microbial growth | ATCC6051 |  | MIC | 0.01 µM |
| COc1ccc(-c2[nH]c3c(C)c(C)ccc3c2C(=O)c2cc(OC)c(OC)c(OC)c2)cc1O |  | tubulin polymerisation, inhibitor, absorbance |  |  | IC50 | > 20 µM |
| Oc1c(Cl)cc(Cl)cc1-c1[nH]c(Cl)c(Cl)c1Cl | Bacillus subtilis | microbial growth | ATCC6051 |  | MIC | 0.04 µM |
| CC[C@@]1(O)C(=O)OCc2c1cc1n(c2=O)Cc2cc3ccccc3nc2-1 | LS174T | cell growth or viability, MTT |  | 48 h | IC50 | 31.6 µM |
| COc1ccc(-c2[nH]c3c(OC)c(OC)c(OC)cc3c2C(=O)c2cc(OC)c(OC)c(OC)c2)cc1O |  | tubulin polymerisation, inhibitor, absorbance |  |  | IC50 | > 20 µM |
| O=C/C=C/c1ccccc1 | Cryptococcus neoformans | microbial killing, broth dilution |  | clinical isolate | MFC | 200 µg/mL (≈ 1510 µM) |
